What was measured:
[1] = target: T1, Cannabinoid receptor 1 (Homo sapiens, UniProt P21554); test: Agonist activity at human CB1 receptor expressed in CHO-K1 cells assessed as forskolin-induced cAMP accumulation after 1 hr; assay type: functional, cell-based
Summary of the method: (§1)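 CHO-K1 cells (1000/well) expressing human CB1 or CB2 preincubated with compound 15 min at room temperature, then forskolin at EC70 added for a further 30 min at room temperature. cAMP measured by HTRF (d2-cAMP plus anti-cAMP-cryptate, final 1 h room temperature incubation). Values are the average of N = 1 to 3 results.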

[2] = target: T2, Cannabinoid receptor 2 (Homo sapiens, UniProt P34972); test: Agonist activity at human CB2 receptor expressed in CHO-K1 cells assessed as forskolin-induced cAMP accumulation after 1 hr relative to control; assay type: functional, cell-based; summary of the method: as §1
[3] = target: T2, Cannabinoid receptor 2; test: Agonist activity at human CB2 receptor expressed in CHO-K1 cells assessed as forskolin-induced cAMP accumulation after 1 hr; assay type: functional, cell-based; summary of the method: as §1
[4] = target: T1, Cannabinoid receptor 1; test: Agonist activity at human CB1 receptor expressed in CHO-K1 cells assessed as forskolin-induced cAMP accumulation after 1 hr relative to control; assay type: functional, cell-based; summary of the method: as §1
[5] = species on record: Homo sapiens; test: Selectivity ratio of EC50 for human CB1 receptor to EC50 for human CB2 receptor

T2 sequence (P34972 whole entry): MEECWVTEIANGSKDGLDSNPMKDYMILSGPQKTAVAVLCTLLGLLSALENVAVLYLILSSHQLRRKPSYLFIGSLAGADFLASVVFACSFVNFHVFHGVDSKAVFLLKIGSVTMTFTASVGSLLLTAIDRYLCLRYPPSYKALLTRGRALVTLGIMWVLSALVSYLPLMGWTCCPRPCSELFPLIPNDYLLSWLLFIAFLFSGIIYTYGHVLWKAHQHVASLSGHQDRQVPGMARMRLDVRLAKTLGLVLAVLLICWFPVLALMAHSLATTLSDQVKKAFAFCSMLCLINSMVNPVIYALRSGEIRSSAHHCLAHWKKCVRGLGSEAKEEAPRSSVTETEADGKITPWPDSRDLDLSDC
T1 sequence (P21554 whole entry): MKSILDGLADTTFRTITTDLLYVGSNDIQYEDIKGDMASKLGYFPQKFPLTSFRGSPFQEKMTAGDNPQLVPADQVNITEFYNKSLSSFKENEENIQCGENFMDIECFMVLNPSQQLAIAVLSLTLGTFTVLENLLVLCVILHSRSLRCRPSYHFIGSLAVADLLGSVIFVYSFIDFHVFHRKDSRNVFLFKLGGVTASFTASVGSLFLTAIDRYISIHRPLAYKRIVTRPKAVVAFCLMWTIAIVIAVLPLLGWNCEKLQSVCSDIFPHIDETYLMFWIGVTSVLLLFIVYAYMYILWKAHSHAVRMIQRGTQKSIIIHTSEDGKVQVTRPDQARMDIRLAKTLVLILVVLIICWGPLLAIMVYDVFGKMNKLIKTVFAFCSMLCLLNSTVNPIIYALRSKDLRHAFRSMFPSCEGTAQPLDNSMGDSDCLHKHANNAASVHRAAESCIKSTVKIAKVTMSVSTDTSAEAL

Question: What does the source list for `O=C(NCC1(CO)CCCC1)c1nc2c(-c3ccccc3)cccc2[nH]1`?
Answer: EC50 [1]: > 17000 nM; Emax [2]: 93%; EC50 [3]: 24.6 nM

Question: What does the source list for `O=C(NCc1ccccc1F)c1nc2c(-c3ccccc3)cccc2[nH]1`?
Answer: EC50 [1]: > 17000 nM; Emax [2]: 49%; EC50 [3]: 256 nM

Question: Which EC50 [1] does the source give for `O=C(NC1(CO)CCCCC1)c1nc2c(-c3ccccc3)cccc2[nH]1` here?
Answer: > 17000 nM

Question: And the Emax [2]?
Answer: 82%

Question: And the EC50 [3]?
Answer: 236 nM

Question: `O=C(NCc1ncccc1F)c1nc2c(-c3ccccc3)cccc2[nH]1` was tested. Which EC50 [1] did it give?
Answer: > 17000 nM

Question: And the Emax [2]?
Answer: 39%

Question: What about the EC50 [3] of the same compound?
Answer: 1440 nM

Question: Which results are given for `CCn1c(C(=O)NCC(C)(C)C)nc2c(-c3ccccc3)cccc21`?
Answer: EC50 [1]: 913 nM; Emax [4]: 87%; Emax [2]: 67%; EC50 [3]: 490 nM

Question: How did the EC50 [1] turn out when `O=C(NCC1(CO)CCCCC1)c1nc2c(-c3ccccc3)cccc2n1CC(F)(F)F` was run?
Answer: > 17000 nM

Question: And the Emax [2]?
Answer: 45%

Question: And the EC50 [3]?
Answer: 1970 nM

Question: For `O=C(NCC1(CO)CCCC1)c1nc2c(-c3ccccc3)cccc2n1CC(F)(F)F`, which EC50 [1] is on record?
Answer: > 17000 nM

Question: And the EC50 [3]?
Answer: > 17000 nM

Question: Which results are given for `O=C(NCc1cccc(C(F)(F)F)c1)c1nc2c(-c3ccccc3)cccc2[nH]1`?
Answer: EC50 [1]: > 17000 nM; Emax [2]: 69%; EC50 [3]: 256 nM

Question: What does the source list for `CC(C)(C)CNC(=O)c1nc2c(-c3ccccc3)cccc2n1CC(F)(F)F`?
Answer: EC50 [1]: > 17000 nM; EC50 [3]: > 17000 nM

Question: What does the source list for `CC(C)(C)CNC(=O)c1nc2c(-c3ccccc3)cccc2[nH]1`?
Answer: Ratio EC50 [5]: > 1160; EC50 [1]: > 17000 nM; Emax [2]: 95%; EC50 [3]: 14.7 nM

Question: What does the source list for `CCn1c(C(=O)NCc2ccccc2F)nc2c(-c3ccccc3)cccc21`?
Answer: EC50 [1]: > 17000 nM; Emax [2]: 98%; EC50 [3]: 45 nM

Question: How did the EC50 [1] turn out when `O=C(NCc1ccccc1)c1nc2c(-c3ccccc3)cccc2[nH]1` was run?
Answer: > 17000 nM

Question: What about the Emax [2] of the same compound?
Answer: 64%

Question: And the EC50 [3]?
Answer: 991 nM

Question: How did the Ratio EC50 [5] turn out when `CCn1c(C(=O)NCc2cccc(Cl)c2)nc2c(-c3ccccc3)cccc21` was run?
Answer: > 425

Question: What about the EC50 [1] of the same compound?
Answer: > 17000 nM

Question: What about the Emax [2] of the same compound?
Answer: 87%

Question: And the EC50 [3]?
Answer: 40 nM

Question: Which EC50 [1] does the source give for `O=C(NCc1ccccc1Cl)c1nc2c(-c3ccccc3)cccc2[nH]1` here?
Answer: > 17000 nM

Question: And the Emax [2]?
Answer: 64%

Question: What about the EC50 [3] of the same compound?
Answer: 443 nM

Question: Which results are given for `O=C(NC12CC3CC(CC(C3)C1)C2)c1nc2c(-c3ccccc3)cccc2[nH]1`?
Answer: Ratio EC50 [5]: 65; EC50 [1]: 123 nM; Emax [4]: 100%; Emax [2]: 99%; EC50 [3]: 1.9 nM

Question: Which EC50 [1] does the source give for `CCn1c(C(=O)NCC2(CO)CCCC2)nc2c(-c3ccccc3)cccc21` here?
Answer: > 17000 nM

Question: What about the Emax [2] of the same compound?
Answer: 68%

Question: And the EC50 [3]?
Answer: 1260 nM

Question: Which EC50 [1] does the source give for `O=C(NCC(O)CO)c1nc2c(-c3ccccc3)cccc2[nH]1` (stereo not given) here?
Answer: > 17000 nM

Question: What about the Emax [2] of the same compound?
Answer: 75%

Question: And the EC50 [3]?
Answer: 6.3 nM

Question: For `CCn1c(C(=O)NCc2ccccc2Cl)nc2c(-c3ccccc3)cccc21`, which Ratio EC50 [5] is on record?
Answer: 92

Question: What about the EC50 [1] of the same compound?
Answer: 913 nM

Question: And the Emax [4]?
Answer: 87%

Question: And the Emax [2]?
Answer: 101%

Question: What about the EC50 [3] of the same compound?
Answer: 9.9 nM

Question: For `CCn1c(C(=O)NCc2ccc(C#N)cc2)nc2c(-c3ccccc3)cccc21`, which EC50 [1] is on record?
Answer: > 17000 nM

Question: What about the Emax [2] of the same compound?
Answer: 99%

Question: What about the EC50 [3] of the same compound?
Answer: 84 nM

Question: Which results are given for `O=C(NCc1cccc(Cl)c1)c1nc2c(-c3ccccc3)cccc2[nH]1`?
Answer: EC50 [1]: > 17000 nM; Emax [2]: 67%; EC50 [3]: 165 nM

Question: For `O=C(NCC1(CO)CCCCC1)c1nc2c(-c3ccccc3)cccc2[nH]1`, which EC50 [1] is on record?
Answer: > 17000 nM

Question: And the Emax [2]?
Answer: 92%

Question: What about the EC50 [3] of the same compound?
Answer: 43 nM

Question: Which results are given for `CCn1c(C(=O)NCc2cncnc2)nc2c(-c3ccccc3)cccc21`?
Answer: EC50 [1]: > 17000 nM; Emax [2]: 89%; EC50 [3]: 1100 nM

Question: Which results are given for `O=C(NC12CC3CC(CC(C3)C1)C2)c1nc(C(O)c2cccnc2)c2ccccn12` (racemic)?
Answer: IC50 [1]: 3880 nM; Activity [4]: 82%; Activity [2]: 88%; IC50 [3]: 4.5 nM

— ChEMBL document CHEMBL3112571, “Benzimidazole CB2 agonists: design, synthesis and SAR” (Bioorg Med Chem Lett, 2014)
